Bioassay records (PubChem BioAssay)
GalR3 antagonist: GalR3 antagonists in HEK293 cells, primary screen, cell-based, fluorescence readout; inhibition, % at 3 µM; Galanin receptor type 3 (Homo sapiens), O60755; AID 651719, 2012; HEK293 GalR3-CNG cAMP membrane potential fluorescence; galR3 body fused to GalR1 C-terminus; 360,000 compounds, 0.44% hits;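 active means inhibition above the screen-wide average plus 3 SD, cut at about 13% in these data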;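 further: forskolin and galanin both at EC90 stimulate the cells; cAMP rise reported by CNG channel membrane potential dye signal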
Target sequence (O60755 1-299 limits assumed): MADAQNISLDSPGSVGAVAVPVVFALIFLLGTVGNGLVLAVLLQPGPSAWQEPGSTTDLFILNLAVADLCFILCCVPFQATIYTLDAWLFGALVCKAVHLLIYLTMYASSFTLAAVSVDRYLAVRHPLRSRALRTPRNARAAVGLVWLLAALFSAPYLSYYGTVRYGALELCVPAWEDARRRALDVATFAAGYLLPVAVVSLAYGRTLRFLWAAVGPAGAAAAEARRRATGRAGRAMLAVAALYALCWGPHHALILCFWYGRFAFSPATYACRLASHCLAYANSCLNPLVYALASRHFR
V-ATPase pHluor: regulators of yeast V-ATPase proton pumping, primary screen, pHLuorin cytosolic pH fluorescence | S. cerevisiae | response, % at 10 µM | 350,000 compounds, 0.37% hits | AID 504577, 2011; in the data active means response mostly above about 7.3%, no sharp cut-off; inactive means mostly below about 5.4%; further: actives read high
NR2E3 ag-1: inhibitors of NR2E3-RetCOR corepressor binding, primary screen, NR2E3 agonist project, biochemical, TR-FRET, GST-NR2E3, biotin-RetCOR; 1536-well; inhibition of corepressor binding, % at 4.78 µM; 320,000 compounds, 0.12% hits;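 active means percent inhibition above the cutoff of mean plus 3 SD of all tested compounds, set per screening campaign, cut at about 20% in these data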
Target sequence (Q9Y5X4 whole entry, looked up): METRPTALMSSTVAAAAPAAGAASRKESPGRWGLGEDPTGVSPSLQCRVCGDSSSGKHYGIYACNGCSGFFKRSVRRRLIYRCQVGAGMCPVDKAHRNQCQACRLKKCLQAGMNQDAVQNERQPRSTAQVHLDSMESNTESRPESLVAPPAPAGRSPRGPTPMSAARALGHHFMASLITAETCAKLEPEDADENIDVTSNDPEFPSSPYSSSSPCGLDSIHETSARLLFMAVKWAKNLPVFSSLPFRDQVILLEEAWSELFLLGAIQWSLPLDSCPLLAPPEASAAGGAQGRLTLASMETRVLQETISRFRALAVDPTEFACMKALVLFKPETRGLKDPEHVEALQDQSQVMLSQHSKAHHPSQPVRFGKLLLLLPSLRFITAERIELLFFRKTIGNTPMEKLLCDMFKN
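Format: 1536-well format; test system: GST-NR2E3 and biotin-RetCOR proteins; read-out basis: percent inhibition of TR-FRET ratio; timing: 5 h incubation at 4 °C; detection: time-resolved FRET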
GAA850 FXN act: FXN promoter activators, primary screen, cell-based, luciferase luminescence, HEK293 lucGAA850. 360,000 compounds, 0.56% hits. activation, % at 6 µM. HEK293 lucGAA850 FXN promoter luciferase reporter, 24 h; percent of 10 µM SAHA response. AID 540364, 2011;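 active means activation above the average of all compounds screened plus 3 SD, cutoff fixed separately per campaign, cut at about 7.5% in these data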
Env fusion inh: inhibitors of HIV-1 Env-driven cell-cell fusion, primary screen, HeLa-JRFL effector, CEM21 target cells, luciferase. AID 651610, 2012. 360,000 compounds, 1.1% hits. inhibition, % at 12.3 µM;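 active means mean replicate inhibition score of at least 50 and every replicate individually at or above 50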
NR2E3 ag-2: NR2E3 agonists in two-hybrid cells, primary screen, cell-based, luminescence, CHO-S, Gal4-NCOR/VP16-NR2E3; luciferase; 360,000 compounds, 0.35% hits; AID 602229, 2012; Photoreceptor-specific nuclear receptor (Homo sapiens), Q9Y5X4; inhibition of corepressor binding, % at 3.98 µM;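 active means inhibition above the mean of all tested compounds plus 3 SD, cut at about 70% in these data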;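 further: higher means lower luciferase signal from less NR2E3 corepressor binding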
GAA30 FXN cntr: GAA30 FXN promoter activators, confirmation, counter-screen for GAA850 frataxin promoter activator project, cell-based, luminescence, HEK293, lucGAA30, triplicate; 1,900 compounds, 66% hits; activation, % at 6 µM; HEK293 lucGAA30 FXN promoter luciferase, 24 h; DMSO = 0%, 5 µM ipriflavone = 100%; shares compounds with GAA850 FXN act;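 active means mean activation above the mean of solvent-only control wells plus 3 SD, cut at about 22% in these data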;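 further: counterscreen of GAA850 promoter hits where activity marks nonselective or luminescence artifacts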
FXN GAA850 conf: FXN GAA850 promoter activators in reporter cells, confirmation, cell-based, luminescence, HEK293 lucGAA850, triplicate | 1,900 compounds, 86% hits | activation, % at 6 µM | shares compounds with GAA850 FXN act | HEK293 lucGAA850 FXN promoter luciferase reporter, 24 h; 100% = activation by SAHA;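 active means mean activation above a set limit taken from the primary screen, cut at about 8% in these data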
NR2E3 ag conf: NR2E3 agonist confirmation in cells, cell-based, luminescence, CHO-S two-hybrid; shares compounds with NR2E3 ag-2; CHO-S mammalian two-hybrid NR2E3-NCOR, luciferase luminescence; inhibition, % at 3.98 µM; 2,300 compounds, 51% hits; AID 624378, 2012;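 active means average inhibition above a cutoff equal to the mean inhibition of all tested compounds plus one SD, cut at about 70% in these data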
VP16 counter: GAL4-VP16 reporter modulators, confirmation, counter-screen for NR2E3 agonist project, cell-based, luminescence, CHO-S, high throughput. shares compounds with NR2E3 ag-2. CHO-S GAL4-VP16 luciferase reporter. inhibition, % at 3.98 µM. 2,300 compounds, 29% hits;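 active means mean inhibition above a cutoff equal to the average over all tested compounds plus one standard deviation, cut at about 70% in these data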;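 further: luciferase from a UAS reporter driven by GAL4-VP16 transactivation; higher means less reporter light so more repression of VP16 activity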
Each line names hits and unclear results; the compound was inactive in the other large screens (follow-up assays come after a bar, where shown). Shown are actives, neighbours in structure and some others; about 2.2% of the full set was active somewhere.

COc1ccc(C2CC(c3ccc(OC)c(OC)c3)=NN2S(C)(=O)=O)cc1 (stereo not given)	GAA850 FXN act 8.2 | GAA30 FXN cntr 105 | FXN GAA850 conf 40
CC(=O)N/C(=C\c1ccccc1)C(=O)OCC(=O)NC(C)C12CC3CC(CC(C3)C1)C2 (stereo not given)	GAA850 FXN act 13, Env fusion inh 106 | GAA30 FXN cntr 30 | FXN GAA850 conf 13
CN(C)c1ccc(C(=O)c2ccc(O)cc2O)cc1	none (no result: Env fusion inh)
Cc1[nH]c2ccccc2c1C(=O)/C=C/c1ccccc1Cl	GAA850 FXN act 7.7 | GAA30 FXN cntr 117.4 | FXN GAA850 conf 43.6
C[C@@]12C(=O)Nc3cc(F)ccc3C(=O)N1[C@H]1c3cc(Br)ccc3OC[C@@H]1[C@@H]2c1ccccc1	none (no result: NR2E3 ag-1)
CC1CCN(c2ccc(NC(=O)c3ccc([N+](=O)[O-])o3)cc2)CC1	GAA850 FXN act 11 (no result: Env fusion inh) | GAA30 FXN cntr 80 | FXN GAA850 conf 63
COc1ccc(Cl)cc1C(=O)Nc1ccc(NC(C)=O)cc1	none
COc1ccc(Br)cc1S(=O)(=O)N1CCN=C1c1ccccc1	none (no result: NR2E3 ag-1)
C=C1c2cccc(O)c2C(=O)C2C(=O)[C@]3(O)C(=O)C(C(N)=O)C(=O)[C@@H](N(C)C)[C@@H]3[C@@H](O)[C@H]12 (stereo not given in full)	GAA850 FXN act 18, Env fusion inh 60 (no result: NR2E3 ag-1) | GAA30 FXN cntr inactive | FXN GAA850 conf inactive
COc1ccc(-c2nsc3c(N4CCCCC4)ncnc23)cc1	none | NR2E3 ag conf inactive | VP16 counter inactive
CC(/C=N/NC(=O)Cc1cccs1)=C\c1ccco1	none
COc1ccc2c(CC(=O)Nc3ncc(C)s3)coc2c1	GAA850 FXN act 8.7 | GAA30 FXN cntr 91 | FXN GAA850 conf 55 | NR2E3 ag conf 96 | VP16 counter inactive
COc1cc2nc(=S)n3[nH]c(CCn4nc(C)cc4C)nc3c2cc1OC	GAA850 FXN act 19, NR2E3 ag-2 85 | GAA30 FXN cntr 32 | FXN GAA850 conf 17 | NR2E3 ag conf inactive | VP16 counter inactive
CCCC(C)Sc1nc2c([nH]1)c(=S)n(C)c(=O)n2C (stereo not given)	GAA850 FXN act 10, NR2E3 ag-2 82 (no result: NR2E3 ag-1) | GAA30 FXN cntr inactive | FXN GAA850 conf 18 | NR2E3 ag conf inactive | VP16 counter inactive
CCCCC(=O)N/N=C/c1ccc(Sc2cccc3cccnc23)o1	GAA850 FXN act 15, NR2E3 ag-2 86 (no result: Env fusion inh) | GAA30 FXN cntr 25 | FXN GAA850 conf 7.7 | NR2E3 ag conf inactive | VP16 counter inactive
C[C@@H]1CCCCO[C@H](CN(C)S(C)(=O)=O)[C@H](C)CN([C@@H](C)CO)C(=O)c2cc(N(C)C)ccc2O1	none (no result: GalR3 antagonist, V-ATPase pHluor, NR2E3 ag-1, GAA850 FXN act, NR2E3 ag-2)
COc1ccc2c(c1)[C@H]1[C@H](CO2)[C@H](c2ccccc2)[C@]2(C)C(=O)Nc3ccc(C)cc3C(=O)N12	none (no result: NR2E3 ag-1)
Cc1ccc(S(=O)(=O)N[C@H]2CC[C@H](CCn3cc(-c4ccccc4F)nn3)O[C@@H]2CO)cc1	none (no result: GalR3 antagonist, V-ATPase pHluor, NR2E3 ag-1, GAA850 FXN act, NR2E3 ag-2)
CCn1c(C)nc2cc(C(=O)N/N=C/c3ccccc3C)ccc21	GAA850 FXN act 12.9 | GAA30 FXN cntr 93.2 | FXN GAA850 conf 36.2
O=C(NCCc1ccc(O)c(O)c1)C1COc2ccccc2O1 (stereo not given)	GAA850 FXN act 8.8 | GAA30 FXN cntr inactive | FXN GAA850 conf 18.4
C=CCN1C(=O)N/C(=C/c2ccc(N3CCOCC3)o2)C1=O	none (no result: V-ATPase pHluor, GAA850 FXN act, NR2E3 ag-2)
C/C=C/c1cnc2c(c1)C(=O)N([C@H](C)CO)C[C@@H](C)[C@H](CN(C)Cc1ccncc1)O2	none (no result: GalR3 antagonist, V-ATPase pHluor, NR2E3 ag-1, GAA850 FXN act, NR2E3 ag-2)
COc1ccc(C(=O)c2sc(Nc3ccccc3F)nc2N)cc1	GAA850 FXN act 8.1 | GAA30 FXN cntr 81.4 | FXN GAA850 conf 42.5
COc1ccc2cc3cc(C(=O)N4CCCCC4C)oc3nc2c1 (stereo not given)	GAA850 FXN act 8.0 | GAA30 FXN cntr 122 | FXN GAA850 conf 38
CCOC(=O)c1c(C)nc(-c2ccccc2)nc1N	GAA850 FXN act 8.0 | GAA30 FXN cntr 131 | FXN GAA850 conf 39
COc1cc2oc(=O)cc(-c3ccc(-c4ccc(C)cc4)cc3)c2c(OC)c1OC	none (no result: NR2E3 ag-1)
CCOC(CN=c1nc(N(C)C)ss1)OCC	GAA850 FXN act 8.2, NR2E3 ag-2 89 (no result: NR2E3 ag-1) | GAA30 FXN cntr inactive | FXN GAA850 conf 10 | NR2E3 ag conf inactive | VP16 counter inactive
COc1cccc(/C=N/Nc2nc(Nc3ccccc3)nc(-n3nc(C)cc3C)n2)c1O	GAA850 FXN act 12, NR2E3 ag-2 95 (no result: Env fusion inh) | GAA30 FXN cntr inactive | FXN GAA850 conf 15 | NR2E3 ag conf inactive | VP16 counter inactive
O=C(CN(Cc1ccco1)C(=O)Cn1nnc(-c2ccc(F)cc2)n1)NC1CCCC1	none
CCOC(=O)Nc1ccc2c(c1)C(=NNC(=S)NC)c1ccccc1-2	GAA850 FXN act 14, NR2E3 ag-2 86 (no result: NR2E3 ag-1) | GAA30 FXN cntr 48 | FXN GAA850 conf 20 | NR2E3 ag conf inactive | VP16 counter inactive
CN(C)C(=S)N=c1ssc(=S)n1Cc1cccnc1	GAA850 FXN act 12, NR2E3 ag-2 86 (no result: NR2E3 ag-1) | GAA30 FXN cntr inactive | FXN GAA850 conf 12 | NR2E3 ag conf inactive | VP16 counter inactive
Nc1nc(Nc2ccccc2)sc1C(=O)c1ccccc1	GAA850 FXN act 21.8 | GAA30 FXN cntr 102.4 | FXN GAA850 conf 107.3
Cc1ccc(C)c(NC(=S)c2ccccn2)c1	GAA850 FXN act 13 | GAA30 FXN cntr 78 | FXN GAA850 conf 28 | NR2E3 ag conf inactive | VP16 counter inactive
CN(C)S(=O)(=O)c1cc(NC(=O)CSc2nn(-c3ccc(Cl)cc3)c(=S)s2)ccc1Cl	GAA850 FXN act 11, Env fusion inh 133 | GAA30 FXN cntr inactive | FXN GAA850 conf 9.1
